In data set [1] the test system is Mycobacterium tuberculosis. Put plainly: Antimycobacterial activity against Mycobacterium tuberculosis H37Rv assessed as reduction in bacterial growth incubated for 7 days by resazurin dye based assay. The data set is classed as functional. To be noted: 168 h. The procedure, abridged:
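REMA broth microdilution: DMSO stocks diluted in 7H9-OADC, standardized inoculum added, final 0.98 to 250 μg/mL; 7 days at 35 °C in normal atmosphere, then 0.01% resazurin and a further 24 h at 35 °C. Read visually. MIC is the lowest concentration preventing the blue-to-pink change. Three independent assays on different days; isoniazid reference, medium, sterility and growth ±2.5% DMSO controls.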
In general terms: Resazurin is reduced to fluorescent resorufin, in cell work by metabolically active cells.

The nature of data set [2]: Cytotoxicity against African green monkey Vero cells assessed as reduction in cell viability incubated for 24 hrs by MTT assay. The data set is classed as cell-based. To be noted: chlorocebus sabaeus. Summed up: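 VERO (ATCC CCL81) cells grown in DMEM with 10% FBS at 37 °C, 5% CO₂. Seeded at 5 × 10⁴ cells/well for 24 h, then exposed to 1.95–1000 μg/mL in DMEM for 24 h. Washed with PBS, MTT (2 mg/mL in PBS) added for 4 h, dissolved in DMSO, A550 read. CC50 is the highest concentration leaving 50% of cells viable versus control. Three independent assays.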
In general terms: Formazan colour is commonly taken as a measure of viable cells.

Data set [3] can be described thus: Selectivity index, ratio of CC50 for African green monkey Vero cells to MIC for Mycobacterium tuberculosis H37Rv. The data set is classed as toxicity. The procedure, abridged: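 Selectivity index computed as the CC50 from VERO MTT assay divided by the REMA MIC against H37Rv.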
Data set [4] in a line: Selectivity index, ratio of CC50 for African green monkey Vero cells to MIC for Mycobacterium tuberculosis 3614. The data set is classed as toxicity.
Data set [5] is described as follows: Selectivity index, ratio of CC50 for African green monkey Vero cells to MIC for Mycobacterium tuberculosis 71A. The format is toxicity.
The nature of data set [6]: Selectivity index, ratio of CC50 for African green monkey Vero cells to MIC for Mycobacterium tuberculosis 19. The data set is classed as toxicity.
Data set [7] can be described thus: Selectivity index, ratio of CC50 for African green monkey Vero cells to MIC for Mycobacterium tuberculosis 73A. The data set is classed as toxicity.
A short description of data set [8]: Selectivity index, ratio of CC50 for African green monkey Vero cells to MIC for Mycobacterium tuberculosis 91. The format is toxicity.
Data set [9] is described as follows: Selectivity index, ratio of CC50 for African green monkey Vero cells to MIC for Mycobacterium tuberculosis BRF45. The format is toxicity.
The nature of data set [10]: Selectivity index, ratio of CC50 for African green monkey Vero cells to MIC for Mycobacterium tuberculosis BRF57. The data set is classed as toxicity.
Data set [11] in a line: Selectivity index, ratio of CC50 for African green monkey Vero cells to MIC for Mycobacterium tuberculosis BRF14. The format is toxicity.
Data set [12] is described as follows: Selectivity index, ratio of CC50 for African green monkey Vero cells to MIC for Mycobacterium tuberculosis BRF16. The format is toxicity.

The structures appear in SMILES notation. Converted amounts (≈) assume the structure as drawn.

As to `COC(=O)c1cc2c([nH]c3ccccc32)c(-c2ccccc2)n1`, in data set [1], the MIC is > 828 µM.
The same measure, in the same setting: under `COC(=O)c1cc2c([nH]c3ccccc32)c(-c2ccccc2Cl)n1` stands > 744 µM.
`COC(=O)c1cc2c([nH]c3ccccc32)c(-c2ccc(OC)cc2)n1`: in data set [1], the MIC was determined as 579 µM (≈ 192 µg/mL).
Same read-out and setting: the figure for `COC(=O)c1cc2c([nH]c3ccccc32)c(-c2cccc([N+](=O)[O-])c2)n1` is 720 µM (≈ 250 µg/mL).
As to `COC(=O)c1cc2c([nH]c3ccccc32)c(-c2ccc(N(C)C)cc2)n1`, in data set [1], the MIC stood at 362 µM (≈ 125 µg/mL). In addition, the CC50 at 24 h in [2] was found to be 435 µM. The selectivity ratio in data set [3] is 3.48; in [4], 13.5; in [5], < 1.74; in data set [6] it was 13.9; in data set [7] it was 13.9; in data set [8], 6.96. Further, the selectivity ratio in data set [9] was found to be 13.9; in [10], 3.48; in data set [11], 1.74; in data set [12], 3.48.
For the compound `O=C(NN1C(=O)CCC1=O)c1cc2c([nH]c3ccccc32)c(-c2ccc(F)cc2)n1`, the minimal inhibitory concentration (MIC) in [1] was 311 µM (≈ 125 µg/mL). Besides, the CC50 at 24 h in [2] is 270 µM. The selectivity ratio in data set [3] was 2.16; in data set [4], 4.32; in [5], 2.16; in data set [6], 4.32; in data set [7], 8.64; in [8], 2.16. Further, the selectivity ratio was determined as 8.64 in data set [9], 2.16 in [10], 4.32 in [11] and 4.32 in data set [12].
Take `O=C(NN1C(=O)C=CC1=O)c1cc2c([nH]c3ccccc32)c(-c2ccccc2)n1`: the MIC in data set [1] stood at 654 µM (≈ 250 µg/mL).
Still for that read-out and setting: under `O=C(NN1C(=O)c2ccccc2C1=O)c1cc2c([nH]c3ccccc32)c(-c2ccccc2Cl)n1` stands 536 µM (≈ 250 µg/mL).
On to `O=C(NN1C(=O)c2ccccc2C1=O)c1cc2c([nH]c3ccccc32)c(-c2cccc([N+](=O)[O-])c2)n1`, for which the minimal inhibitory concentration (MIC) in data set [1] stood at 262 µM (≈ 125 µg/mL). Moreover, the CC50 at 24 h in data set [2] was found to be 650 µM. The selectivity ratio in data set [3] is 5.2; in data set [4] it was 5.2; in [5], < 2.6; in [6], 5.2; in data set [7] it was 5.2; in data set [8], < 2.6. The selectivity ratio was 5.2 in data set [9], < 2.6 in data set [10], 2.6 in [11] and 5.2 in [12].
Take `COC(=O)c1cc2c([nH]c3ccccc32)c(-c2ccc(O)c(OC)c2)n1`: the MIC in data set [1] was 718 µM (≈ 250 µg/mL).
On to `O=C(NN1C(=O)C=CC1=O)c1cc2c([nH]c3ccccc32)c(-c2ccc(F)cc2)n1`, for which, in data set [1], the MIC was determined as 625 µM (≈ 250 µg/mL).
Consider `COc1ccc(-c2nc(C(=O)NN3C(=O)CCC3=O)cc3c2[nH]c2ccccc23)cc1`, for which, in [1], the minimal inhibitory concentration (MIC) is > 604 µM.
Still for that read-out and setting: the figure for `CN(C)c1ccc(-c2nc(C(=O)NN3C(=O)c4ccccc4C3=O)cc3c2[nH]c2ccccc23)cc1` is > 526 µM.
For `O=C(NN1C(=O)c2ccccc2C1=O)c1cc2c([nH]c3ccccc32)c(-c2ccccc2)n1`, the MIC in data set [1] is 289 µM (≈ 125 µg/mL). The CC50 at 24 h in data set [2] was determined as 900 µM. For the same compound, the selectivity ratio in data set [3] came to 7.2; in data set [4], 14.4; in [5], 7.2; in [6] it was 14.4; in data set [7], 14.4; in [8] it was 7.2. The selectivity ratio was determined as 14.4 in data set [9], 7.2 in data set [10], 7.2 in data set [11] and 7.2 in data set [12].
As to `O=C(NN1C(=O)c2ccccc2C1=O)c1cc2c([nH]c3ccccc32)c(-c2ccc(F)cc2)n1`, the minimal inhibitory concentration (MIC) in [1] came to 278 µM (≈ 125 µg/mL). Also, the half-maximal cytotoxic concentration (CC50) at 24 h in data set [2] stood at 762 µM. Further, the selectivity ratio in [3] is 6.1; in [4], 12.2; in data set [5], 6.1; in data set [6] it was 12.2; in data set [7], 12.2; in data set [8] it was 6.1. The results for the selectivity ratio in [9], in data set [10] and in [11] were 12.2, 6.1 and 12.2, respectively.
Consider `COc1ccc(-c2nc(C(=O)NN3C(=O)c4ccccc4C3=O)cc3c2[nH]c2ccccc23)cc1`, for which the MIC in [1] is > 541 µM.
As for `COc1cc(-c2nc(C(=O)NN3C(=O)c4ccccc4C3=O)cc3c2[nH]c2ccccc23)ccc1O`, in data set [1], the minimum inhibitory concentration (MIC) turned out to be 523 µM (≈ 250 µg/mL).
With `O=C(NN1C(=O)CCC1=O)c1cc2c([nH]c3ccccc32)c(-c2cccc([N+](=O)[O-])c2)n1`, the MIC in data set [1] was > 583 µM.
Still for that read-out and setting: under `COC(=O)c1cc2c([nH]c3ccccc32)c(-c2ccc(F)cc2)n1` stands > 781 µM; under `NNC(=O)c1ccncc1` [ISONIAZID], 0.06 µM (≈ 0.00823 µg/mL).

As a reminder, the MIC is the least concentration at which growth counts as inhibited. By CC50 is commonly meant the concentration giving 50% cytotoxicity.

(Values after ChEMBL document CHEMBL4602632, “Synthesis and anti-Mycobacterium tuberculosis activity of imide-β-carboline and carbomethoxy-β-carboline derivatives” (Eur J Med Chem, 2020).)
